Assay outcomes: PubChem BioAssay, The Scripps Research Institute Molecular Screening Center
TRPML3 ag = human TRPML3 channel agonists, primary screen, cell-based, HEK293 TRPML3-YFP, Fluo-8 calcium fluorescence, 3 µM. actives 0.29% (n = 220,000). AID 1448, 2008. 100% = the carbachol control signal. activation, % at 3 µM. Mucolipin-3 (Homo sapiens), Q8TDD5;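 active = activation above its plate's cutoff, the mean activation of the plate's test wells plus 3 SD, cut at about 12% in these data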
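Test system – HEK293 line with stable expression of human TRPML3-YFP channel · Control set – carbachol 87 µM final as high control (100%), DMSO as low control (0%) · Signal – Fluo-8 calcium dye fluorescence, ex 470-495, em 515-575 nm · Incubation – 1-h 37 °C dye load, 5-s basal, 120-s post-compound reads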
OXTR potentiator = human OXTR potentiators, primary screen, fluorescence, CHO-OTR cells, Fluo-8 calcium. Oxytocin receptor (Homo sapiens), P30559. Fluo-8 calcium fluorescence, potentiator mode; 0% = oxytocin EC15, 100% = EC100. activation, % at 3 µM. actives 0.061% (n = 320,000). AID 2445, 2010;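 active = activation above that plate's cutoff, the mean activation of tested compounds plus 3 SD, cut at about 6.6% in these data, passing the limit was not always enough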
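System: human OTR in CHO cells; Also added: sub-maximal oxytocin, roughly EC15; Timing: compound 6 min at room temperature before oxytocin, 100 s read; Technique: Fluo-8 intracellular calcium fluorescence, ex 470-495, em 515-575 nm; Controls: oxytocin EC15 low and EC100 high; Replication: singlicate.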
OXTR ag = human OXTR agonists, primary screen, fluorescence, CHO-OTR cells, Fluo-8 calcium; Oxytocin receptor (Homo sapiens), P30559; Fluo-8 calcium fluorescence; normalized: DMSO 0%, oxytocin 100%; activation, % at 3 µM; actives 0.32% (n = 320,000);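 active = activation above the mean of all tested compounds plus 3 SD, cutoff set per screening run, cut at about 20% in these data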;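 note: peak over basal fluorescence ratio from a 100 s FLIPR kinetic read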
TRPN1 ag = zebrafish TRPN1 channel agonists, primary screen, cell-based, HEK293, calcium fluorescence. actives 0.18% (n = 220,000). transient receptor potential cation channel N1 (TRPN1/NompC), Danio rerio. activation, % at 3 µM. HEK293 zebrafish TRPN1-YFP, Fluo-8 calcium fluorescence; 100% = response to 87 µM carbachol;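 active = activation above its plate's cutoff, the mean activation of test wells on that plate plus 3 SD, cut at about 19% in these data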
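Material – zebrafish TRPN1-YFP in HEK293 cells · Doses – 3 µM single point · Schedule – dye 1 h 37 °C plus 30 min RT · Signal – Fluo-8 calcium fluorescence, excitation 470-495 nm, emission 515-575 nm · Read-out – % activation versus carbachol response · Control set – carbachol high, DMSO low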
V1aR counter = agonists of human V1a receptor, primary screen, counter-screen for OXTR agonist project, fluorescence, CHO-V1R cells | Vasopressin V1a receptor (Homo sapiens), P37288 | Fluo-8 calcium fluorescence, agonist mode; 0% DMSO, 100% 3 nM vasopressin | activation, % at 3 µM | actives 0.25% (n = 320,000) | AID 2797, 2010;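 active = activation above the mean activation of all tested compounds plus 3 SD, per screening run, cut at about 20% in these data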;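 note: signal is peak over basal fluorescence ratio across a 100 second FLIPR read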
Target sequence (P37288 whole entry, looked up): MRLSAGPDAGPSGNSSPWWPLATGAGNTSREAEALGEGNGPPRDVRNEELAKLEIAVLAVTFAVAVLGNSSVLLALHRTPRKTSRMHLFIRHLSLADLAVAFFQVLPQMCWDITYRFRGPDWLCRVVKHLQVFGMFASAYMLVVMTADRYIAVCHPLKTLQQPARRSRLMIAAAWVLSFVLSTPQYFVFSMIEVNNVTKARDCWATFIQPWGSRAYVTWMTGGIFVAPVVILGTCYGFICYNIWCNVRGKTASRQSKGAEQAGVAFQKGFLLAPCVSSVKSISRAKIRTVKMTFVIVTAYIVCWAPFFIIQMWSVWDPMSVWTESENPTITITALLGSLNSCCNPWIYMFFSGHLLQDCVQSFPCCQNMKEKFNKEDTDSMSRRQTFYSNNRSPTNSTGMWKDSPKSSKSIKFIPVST
OXTR agonist cf = human OXTR agonists, confirmation, fluorescence, CHO-OTR cells, triplicate | shares compounds with OXTR ag | Fluo-8 calcium fluorescence, agonist | activation, % at 3 µM | actives 20% (n = 390) | AID 434963, 2010;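 active = mean activation above about 20% derived from the earlier single-dose screen, limit read from the data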;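 note: peak over minimum fluorescence ratio per well during a 100 second FLIPR read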
V1R ag counter 3x = V1a receptor agonists, calcium signal, counter-screen for OXTR agonist project, triplicate, fluorescence, CHO-V1R cells. shares compounds with OXTR ag. Fluo-8 calcium fluorescence. activation, % at 3 µM. actives 10% (n = 390);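 active = mean activation over triplicate exceeds the hit threshold set in the earlier primary screen, cut at about 20% in these data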;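 note: peak over basal fluorescence ratio within a 100 second read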
Each line names hits and unclear results; the compound was inactive in the other large screens (follow-up assays come after a bar, where shown); ! = not confirmed by another sample. A selection: hits, their analogues and other compounds. The true share with any hit is near 0.58%.

OC(CNC1CCCCCC1)COc1cccc2ccccc12 (stereo unspecified)	OXTR ag 19.9 (no result: TRPML3 ag, TRPN1 ag) | OXTR agonist cf inactive | V1R ag counter 3x inactive
O=C(CCN1CCN(Cc2ccccc2)CC1)Nc1ccc(OCc2ccccc2)cc1	OXTR ag 22.2 | OXTR agonist cf inactive | V1R ag counter 3x inactive
COCCN(CCOC)S(=O)(=O)c1ccc(NC(=O)c2cnccn2)cc1	none (no result: TRPML3 ag, TRPN1 ag)
O=C(/C=C/c1cccs1)Nc1ccc([N+](=O)[O-])cc1	none
CCOC(=O)c1cc(C)sc1NC(=O)CN1CCN(C(=O)c2ccco2)CC1	OXTR ag 23 (no result: TRPML3 ag, TRPN1 ag) | OXTR agonist cf inactive | V1R ag counter 3x inactive
Cc1ccc(Oc2ccc(OCC(=O)OC3CCS(=O)(=O)C3)cc2)cc1 (stereo unspecified)	OXTR ag 25 | OXTR agonist cf inactive | V1R ag counter 3x inactive
COc1cc(CNCCc2ccccc2)ccc1OCc1ccc(Cl)nc1	none
Cc1ccccc1Cn1nnc(C(=O)Nc2cccc(C)c2C)c1N	OXTR ag 21.9 | OXTR agonist cf 22.2 | V1R ag counter 3x inactive
CC(Sc1nnc(C2CC2)n1C1CC1)C(=O)c1ccc(F)cc1 (stereo unspecified)	none (no result: TRPML3 ag, TRPN1 ag)
COc1cc(CNCC(O)c2ccccc2)ccc1OCc1ccc(Cl)nc1 (stereo unspecified)	OXTR ag 20 | OXTR agonist cf inactive | V1R ag counter 3x inactive
O=c1c2ccccc2ncn1-c1ccc([N+](=O)[O-])cc1[N+](=O)[O-]	OXTR ag 21 (no result: TRPML3 ag, TRPN1 ag) | OXTR agonist cf inactive | V1R ag counter 3x inactive
Cn1c(=O)n(C)c2cc(NC(=O)c3ccccc3[N+](=O)[O-])c(Br)cc21	none
CN(C)NC(=S)Nc1cccc(C(F)(F)F)c1	none
Cc1ccc(S(=O)(=O)N2CCN(c3ccc(C(=O)N4CCOCC4)cc3[N+](=O)[O-])CC2)cc1	none
NCCNc1ccc(C(=O)N2c3ccccc3Sc3ccccc32)cc1[N+](=O)[O-]	none (no result: TRPML3 ag, TRPN1 ag)
Cc1ccc(S(=O)(=O)N2CC(=O)N3CCN(CCN)C3C2)cc1 (stereo unspecified)	none (no result: TRPML3 ag, TRPN1 ag)
CCc1ccccc1NC(=O)CNC(=O)CSC(=S)N1CCCC1	none (no result: TRPML3 ag, TRPN1 ag)
N#Cc1cn(-c2ccccc2)nc1-c1ccc2c(c1)OCCO2	none
COc1cc(CC(NC(C)=O)C(=O)NC2CCN(S(=O)(=O)c3ccc(NC(C)=O)cc3)CC2)cc(OC)c1 (stereo unspecified)	none (no result: TRPML3 ag, TRPN1 ag)
COc1cc(CNCCc2c[nH]c3ccccc23)ccc1OCc1ccccc1F	OXTR ag 22 | OXTR agonist cf inactive | V1R ag counter 3x inactive
Cc1ccc(NC(=O)C2CCC(CNC(=O)[C@@H]3Cc4ccccc4CN3)CC2)cc1 (stereo partly specified)	none (no result: TRPML3 ag, TRPN1 ag)
CCOC(=O)c1cc2n(c1/N=C/N(C)C)-c1ccccc1C2=O	OXTR ag 24.5 | OXTR agonist cf 26.1 | V1R ag counter 3x 33.0
COc1ccc(C(=O)NNC(=S)NC(=O)c2cccs2)cc1	none (no result: TRPML3 ag, TRPN1 ag)
CC(NCc1ccc(-c2ccccc2)cc1)C(O)c1ccccc1 (stereo unspecified)	OXTR ag 22.9 | OXTR agonist cf inactive | V1R ag counter 3x inactive
COc1ccc(CN(C)c2ccc(S(=O)(=O)N3CCN(C)CC3)cc2[N+](=O)[O-])cc1OC	OXTR ag 26.4 (no result: TRPML3 ag, TRPN1 ag) | OXTR agonist cf inactive | V1R ag counter 3x inactive
Cc1cccc(CCN2C(Nc3ccccc3)=NC[C@@H]2CC(C)C)c1	OXTR ag 21.4 (no result: TRPML3 ag, TRPN1 ag) | OXTR agonist cf inactive | V1R ag counter 3x 20.6
CN(CC(=O)Nc1cccc(F)c1)C(=O)c1cc(S(=O)(=O)N2CCCCC2)ccc1N1CCOCC1	none (no result: TRPML3 ag, TRPN1 ag)
Cc1occc1-c1nnc(SCC(=O)NC2CC2)n1C(C)C	none (no result: TRPML3 ag, TRPN1 ag)
COC(C(=O)Nc1ccc(S(=O)(=O)Nc2ccc(F)cc2)cc1)c1ccccc1 (stereo unspecified)	OXTR ag 20 | OXTR agonist cf 23 | V1R ag counter 3x inactive
COc1cc(Cl)c(C)cc1NC(=O)CN1C(=O)C2CC=CCC2C1=O (stereo unspecified)	none (no result: TRPML3 ag, TRPN1 ag)
O=C(O)c1cccc(NC(=O)c2cn(-c3ccccc3)nc2-c2cc3ccccc3o2)c1	OXTR ag 20 | OXTR agonist cf inactive | V1R ag counter 3x inactive
O=C(Nc1cccc2cccnc12)c1ccccc1Br	none (no result: TRPML3 ag, TRPN1 ag)
CNC(=S)NNC(=O)c1cccs1	none
CN1CCN(CCCN2c3ccccc3Sc3ccc(Cl)cc32)CC1	OXTR ag 25! | OXTR agonist cf inactive | V1R ag counter 3x inactive
O=C(CN1CCN(CC(=O)Nc2ccc(OCc3ccccc3)cc2)CC1)Nc1ccc(F)cc1	OXTR ag 21.5 | OXTR agonist cf inactive | V1R ag counter 3x inactive
CCCCN(C(=O)c1ccc(C)cc1)c1c(N)n(CCC)c(=O)[nH]c1=O	none (no result: TRPML3 ag, TRPN1 ag)
COc1ccc(CCNC(=O)CCC(=O)N2CCOc3ccccc32)cc1OC	none (no result: TRPML3 ag, TRPN1 ag)
CC(Sc1ccc(Cl)cc1)C(=O)Nc1ccc(S(=O)(=O)N2CCOCC2)cc1 (stereo unspecified)	OXTR ag 28.8 | OXTR agonist cf 20.6 | V1R ag counter 3x inactive
COc1ccc(S(=O)(=O)N2CCOCC2)cc1NC(=O)COC(=O)c1ccc([N+](=O)[O-])s1	none (no result: TRPML3 ag, TRPN1 ag)
CN1CCN(C(CC(=O)Nc2cccc(O)c2)C(=O)O)CC1 (stereo unspecified)	none
COC(=O)c1cc(NC(=S)NCc2ccc(Cl)cc2)cc(C(=O)OC)c1	none
CC(=O)Nc1cc(C(=O)CSc2nnc(C3CC3)n2C2CC2)ccc1O	none (no result: TRPML3 ag, TRPN1 ag)
O=c1c2ccccc2ncn1-c1ccc(Cl)cc1[N+](=O)[O-]	none
CSc1cccc(NS(=O)(=O)c2ccc3c(c2)CCN3C(C)=O)c1	OXTR ag 20.3 (no result: TRPML3 ag, TRPN1 ag) | OXTR agonist cf inactive | V1R ag counter 3x inactive
COc1ccc(CNCCC(c2ccccc2)c2ccc3c(c2)OCO3)cc1 (stereo unspecified)	OXTR ag 22.2 | OXTR agonist cf inactive | V1R ag counter 3x inactive
Cc1ccc(C2CCN(C(=S)Nc3cccc(C)c3)C2)cc1 (stereo unspecified)	none
OC(c1cc(C(F)(F)F)nc2c(C(F)(F)F)cccc12)C1CCCCN1 (stereo unspecified)	OXTR ag 23.6 (no result: TRPML3 ag, TRPN1 ag) | OXTR agonist cf inactive | V1R ag counter 3x inactive
